Results reported in ChEMBL document CHEMBL1130234 (J Med Chem, 1997).

Experiments:
[1] = Partition coefficient (logP); format: physicochemical; settings: octanol/water
HaCaT [2] = assay: Antiproliferative (inhibition of cell growth) activity against HaCaT cells (human keratinocyte line); format: functional, cell-based
How it was run: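 HaCaT human keratinocytes treated for 48 h. Proliferation assessed by directly counting dispersed cells under a phase-contrast microscope; N = 3, significance versus control at P < 0.01.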

[3] = target: T1, Arachidonate 5-lipoxygenase (Bos taurus, UniProt Q9BEG3); assay: 5-LO inhibitory activity was determined by inhibition of LTB4 biosynthesis in bovine polymorphonuclear leukocytes (PMNL); format: functional, cell-based
T1 sequence (Q9BEG3 whole entry): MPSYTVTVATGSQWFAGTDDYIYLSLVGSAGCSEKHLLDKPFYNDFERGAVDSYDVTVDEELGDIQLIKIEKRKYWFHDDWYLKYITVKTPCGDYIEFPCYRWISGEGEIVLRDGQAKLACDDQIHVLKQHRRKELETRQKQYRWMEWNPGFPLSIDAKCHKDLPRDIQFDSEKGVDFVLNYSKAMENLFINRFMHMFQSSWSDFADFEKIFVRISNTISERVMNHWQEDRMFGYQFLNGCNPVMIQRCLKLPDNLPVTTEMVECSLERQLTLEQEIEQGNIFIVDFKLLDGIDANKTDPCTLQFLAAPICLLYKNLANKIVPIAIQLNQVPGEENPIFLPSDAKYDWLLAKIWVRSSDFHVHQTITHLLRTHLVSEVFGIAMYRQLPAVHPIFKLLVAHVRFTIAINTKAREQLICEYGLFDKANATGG
How it was run: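 LTB4 biosynthesis measured in bovine polymorphonuclear leukocytes, with NDGA as the standard inhibitor; N = 3 or more, significance versus control at P < 0.01.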

[4] = Antioxidant potential was assessed from reducing activity against 2,2,di-phenyl-1-picrylhydrazyl.
HaCaT [5] = assay: Cytotoxic activity (2 uM) was measured by the amount of LDH (mU) release in HaCaT cells.; format: functional, Homo sapiens
How it was run: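 HaCaT cells exposed to test compound at 2 μM; LDH activity (mU) released into the culture medium measured and compared with vehicle control; N = 3.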

Compound | logP [1] | IC50 (HaCaT [2]) | IC50 [3] | kDPPH [4] | LDH (HaCaT [5])
O=Cc1ccc2c(c1O)C(=O)c1c(O)cccc1C2 | 4.06 | > 5 µM | 6 µM | > 100 M⁻¹ s⁻¹ | –
O=C1c2c(O)cccc2C(Cc2ccccc2)c2cccc(O)c21 | 4.5 | > 5 µM | > 30 µM | < 2 M⁻¹ s⁻¹ | 135 mU
O=C1c2ccccc2Cc2ccc(O)c(O)c21 | 3.19 | 1.9 µM | 4 µM | 41.5 M⁻¹ s⁻¹ | –
CC(=O)Oc1cccc2c1C(=O)c1c(cccc1OC(C)=O)C2 | 2.4 | 0.7 µM | 9 µM | 3.6 M⁻¹ s⁻¹ | 314 mU
O=C1c2ccccc2Cc2ccccc21 [ANTHRONE] | 3.46 | > 5 µM | 2 µM | < 2 M⁻¹ s⁻¹ | 165 mU
O=C1c2cccc(O)c2C(=O)c2c(O)cccc21 [DANTHRON] | 4.16 | > 5 µM | > 30 µM | < 2 M⁻¹ s⁻¹ | 170 mU
O=C1c2c(O)cccc2C(O)c2cccc(O)c21 | 2.91 | > 5 µM | > 30 µM | < 2 M⁻¹ s⁻¹ | –
O=C1c2cccc(OCc3ccccc3)c2Cc2c(OCc3ccccc3)cccc21 | 5.73 | > 5 µM | – | 3.2 M⁻¹ s⁻¹ | –
CC(=O)Oc1cccc2c1C(=O)c1c(O)cccc1C2 | 3.25 | 0.8 µM | 6 µM | 16.1 M⁻¹ s⁻¹ | 243 mU
O=C1c2c(O)cccc2C(Cc2ccccc2)(Cc2ccccc2)c2cccc(O)c21 | 4.33 | > 5 µM | > 30 µM | < 2 M⁻¹ s⁻¹ | 167 mU
O=C1c2c(O)cccc2C([C@@H]2O[C@H](CO)[C@@H](O)[C@H](O)[C@H]2O)c2cc(CO)cc(O)c21 (some centres not stated) [ALOIN] | 1.83 | > 5 µM | > 30 µM | < 2 M⁻¹ s⁻¹ | –
Nc1cccc2c1C(=O)c1ccccc1C2 | 2.45 | > 5 µM | 28 µM | 50.5 M⁻¹ s⁻¹ | –
Cc1cc(O)c2c(=O)c3c(O)cc(O)c4c5c(O)cc(O)c6c(=O)c7c(O)cc(C)c8c1c2c(c34)c(c78)c65 [HYPERICIN] | 5.02 | 1.7 µM | > 30 µM | 3.66 M⁻¹ s⁻¹ | 159 mU
O=C1c2c(O)cccc2C(Br)c2cccc(O)c21 | 3.94 | > 5 µM | > 30 µM | 12.7 M⁻¹ s⁻¹ | –
c1ccc2c(c1)Cc1ccccc1C2 | 4.06 | > 5 µM | > 30 µM | – | –
O=C(c1ccccc1O)c1ccccc1O [2,2'-DIHYDROXYBENZPHENONE] | 2.66 | > 5 µM | > 30 µM | 2.1 M⁻¹ s⁻¹ | –
CC(=O)C1c2cccc(O)c2C(=O)c2c(O)cccc21 | 3.49 | 2.6 µM | 18 µM | 17.6 M⁻¹ s⁻¹ | 317 mU
CN(C)C=C1c2cccc(O)c2C(=O)c2c(O)cccc21 | 3.18 | 2.1 µM | 21 µM | 16.2 M⁻¹ s⁻¹ | –
c1ccc2cc3ccccc3cc2c1 | – | > 5 µM | > 30 µM | – | 131 mU

Compound | logP [1] | IC50 (HaCaT [2]) | IC50 [3] | kDPPH [4] | LDH (HaCaT [5])
O=C1c2c(O)cccc2Cc2cc(CO)cc(O)c21 | 3.37 | 0.7 µM | 30 µM | 20.1 M⁻¹ s⁻¹ | 376 mU
O=C1C=CC(=O)c2c(O)cccc21 [JUGLONE] | – | 0.8 µM | 17 µM | 6.6 M⁻¹ s⁻¹ | 384 mU
O=C1c2c(O)cccc2C(C(=O)c2ccccc2)c2cccc(O)c21 | 3.81 | > 5 µM | – | – | –
CCC1c2cccc(O)c2C(=O)c2c(O)cccc21 | 4.37 | > 5 µM | > 30 µM | < 2 M⁻¹ s⁻¹ | 161 mU
Oc1cccc(O)c1O [PYROGALLOL] | 1.19 | > 5 µM | 4 µM | > 100 M⁻¹ s⁻¹ | –
O=C1c2c(O)cccc2Cc2cccc(O)c21 [ANTHRALIN] | – | – | – | 24.2 M⁻¹ s⁻¹ | 294 mU
COC(=O)c1cc(O)c2c(c1)Cc1cccc(O)c1C2=O | 4.54 | 0.7 µM | > 30 µM | > 100 M⁻¹ s⁻¹ | 340 mU
Cc1ccc2c(c1O)C(=O)c1c(O)cccc1C2 | 4.99 | 1.5 µM | > 30 µM | 17.2 M⁻¹ s⁻¹ | 126 mU
CC(C)=CCc1c(C)c(CC=C(C)C)c2c(c1O)C(=O)c1c(O)cc(O)c(CC=C(C)C)c1C2 [HARUNGANOL B] | 8.01 | > 5 µM | > 30 µM | 3.1 M⁻¹ s⁻¹ | –
O=CC1c2cccc(O)c2C(=O)c2c(O)cccc21 | 2.79 | 1.9 µM | – | < 2 M⁻¹ s⁻¹ | 124 mU
CCC(=O)c1ccc2c(c1O)C(=O)c1c(O)cccc1C2 | 4.59 | 3.3 µM | – | > 100 M⁻¹ s⁻¹ | –
O=C(c1ccccc1)c1cccc2c1C(=O)c1c(O)cccc1C2 | 3.99 | 4.3 µM | 27 µM | 39.6 M⁻¹ s⁻¹ | –
N=C1c2c(O)cccc2Cc2cccc(O)c21 | 4.72 | 0.5 µM | > 30 µM | 2.7 M⁻¹ s⁻¹ | 137 mU
O=C1c2c(O)cccc2C(SCc2ccccc2)c2cccc(O)c21 | 4.87 | – | > 30 µM | > 100 M⁻¹ s⁻¹ | –
O=C1c2c(O)cccc2C(OCc2ccccc2)c2cccc(O)c21 | 4.25 | 3.8 µM | > 30 µM | – | –
CC(C)=CCc1c(C)cc(O)c2c1Cc1c(CC=C(C)C)c(O)cc(O)c1C2=O | 6.56 | > 5 µM | 25 µM | 8.2 M⁻¹ s⁻¹ | –
O=C1c2ccccc2Cc2cccc(O)c21 | 3.99 | > 5 µM | 13 µM | 9.6 M⁻¹ s⁻¹ | 170 mU
COc1cccc2c1C(=O)c1c(cccc1OC)C2 | 3.88 | > 5 µM | > 30 µM | – | 144 mU
COc1cccc2c1Cc1c(OC)cccc1C2=O | 3.68 | > 5 µM | 8 µM | < 2 M⁻¹ s⁻¹ | 137 mU

Compound | logP [1] | IC50 (HaCaT [2]) | IC50 [3] | kDPPH [4] | LDH (HaCaT [5])
O=C(O)c1cc(O)c2c(c1)Cc1cccc(O)c1C2=O | 2.96 | > 5 µM | 3 µM | > 100 M⁻¹ s⁻¹ | –
O=C1C=CC(=O)c2c(O)ccc(O)c21 [NAPHTHAZALIN] | 3.7 | 0.7 µM | – | 41.5 M⁻¹ s⁻¹ | 247 mU
COC1c2cccc(O)c2C(=O)c2c(O)cccc21 | 3.96 | 1.1 µM | > 30 µM | – | 146 mU
Cc1cc(O)c2c(c1)Cc1cccc(O)c1C2=O | 4.8 | 1.5 µM | > 30 µM | 15.3 M⁻¹ s⁻¹ | 211 mU
O=C1c2cccc(O)c2Cc2c(O)cccc21 | 2.17 | > 5 µM | 4 µM | < 2 M⁻¹ s⁻¹ | 144 mU
Cc1cc(O)c2c(c1)Cc1cc(O)cc(O)c1C2=O [EMODIN ANTHRONE] | 3.9 | > 5 µM | – | 21.4 M⁻¹ s⁻¹ | 114 mU
O=C1c2c(O)cccc2C(C2c3cccc(O)c3C(=O)c3c(O)cccc32)c2cccc(O)c21 | 5.01 | 0.6 µM | > 30 µM | < 1 M⁻¹ s⁻¹ | 263 mU
CCCCC(=O)C1c2cccc(O)c2C(=O)c2c(O)cccc21 | 4.12 | 4.4 µM | > 30 µM | 7 M⁻¹ s⁻¹ | 214 mU
COc1cccc2c1C(=O)c1c(O)cccc1C2 | 3.44 | 3.1 µM | – | 4.6 M⁻¹ s⁻¹ | 179 mU
CCCCc1ccc2c(c1O)C(=O)c1c(O)cccc1C2 | 5.89 | > 5 µM | > 30 µM | 6.5 M⁻¹ s⁻¹ | –
COc1cccc2c1Cc1c(O)cccc1C2=O | 2.6 | > 5 µM | – | < 2 M⁻¹ s⁻¹ | 141 mU
O=C1c2cccc(Cl)c2Cc2c(Cl)cccc21 | 5.05 | 2.1 µM | – | 3.4 M⁻¹ s⁻¹ | –
CCSC1c2cccc(O)c2C(=O)c2c(O)cccc21 | 2.97 | – | > 30 µM | > 100 M⁻¹ s⁻¹ | –
O=C1c2cccc(O)c2Cc2cccc(O)c21 | 3.51 | 4.3 µM | – | 13.5 M⁻¹ s⁻¹ | 191 mU
Nc1cccc2c1Cc1ccccc1C2=O | 2.46 | > 5 µM | 20 µM | 15.3 M⁻¹ s⁻¹ | –
O=C1c2c(Cl)cccc2Cc2cccc(Cl)c21 | 3.51 | > 5 µM | 4 µM | < 2 M⁻¹ s⁻¹ | –
O=C1c2ccccc2Cc2c1ccc(O)c2O | 3.81 | > 5 µM | 4 µM | > 100 M⁻¹ s⁻¹ | 144 mU
N#Cc1ccc2c(c1O)C(=O)c1c(O)cccc1C2 | 3.16 | 4.2 µM | 8 µM | > 100 M⁻¹ s⁻¹ | –
